In ChEMBL document CHEMBL4130512, “Design, synthesis and biological evaluation of novel α-hederagenin derivatives with anticancer activity” (Eur J Med Chem, 2017):
The source made the active and inactive calls. The calls are words filed in the database; no cut-off is given here.

Assays:
[1] = system: MKN-45; assay: Antiproliferative activity against human MKN45 cells after 72 hrs by MTT assay; type: functional, cell-based; details: MKN-45, 72 h
Outline: (§1)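 Cells grown in DMEM with 10% heat-inactivated FCS, penicillin and streptomycin, at 37°C in 5% CO₂, and used in log phase. Cells were seeded in 96-well plates and exposed to compound for 72 h. MTT was added, then DMSO, and OD was read at 570 nm. Survival rate was calculated and IC50 taken as 50% growth inhibition.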

[2] = system: MKN-45; assay: Cell cycle arrest in human MKN45 cells assessed as accumulation at G1-phase at 10 uM after 24 hrs by propidium iodide staining based flow cytometry (reference value: 67%); type: functional
Outline: (§2)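 MKN45 cells were plated at 2×10⁵ cells/well in 6-well plates and exposed for 24 and 48 h. Cells were harvested, fixed and stained with propidium iodide (50 µg/mL). DNA content was read by FACScan flow cytometry for phase distribution. The sub-G0/G1 fraction was taken as apoptotic.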

[3] = system: MKN-45; assay: Induction of apoptosis in human MKN45 cells assessed as increase in cleaved PARP expression at 5 to 10 uM after 48 hrs by Western blot method; type: functional, cell-based
Outline: (§3)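 MKN45 cells (2×10⁵) were treated with 5 or 10 µM. Lysates were run by electrophoresis and transferred to PVDF. Blots were probed overnight at 4°C for Bax, BCL2, PARP and β-actin (loading control), then with HRP secondary, and detected by ECL. Band density was scored in arbitrary units; three experiments.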

[4] = system: A549; assay: Antiproliferative activity against human A549 cells after 72 hrs by MTT assay; type: functional, cell-based; details: A549, 72 h; outline: as §1
[5] = system: MKN-45; assay: Cell cycle arrest in human MKN45 cells assessed as accumulation at S-phase at 10 uM after 24 hrs by propidium iodide staining based flow cytometry (reference value: 15%); type: functional; outline: as §2
[6] = system: MKN-45; assay: Cell cycle arrest in human MKN45 cells assessed as accumulation at G2/M-phase at 10 uM after 48 hrs by propidium iodide staining based flow cytometry (reference value: 19%); type: functional; outline: as §2
[7] = system: AGS; assay: Antiproliferative activity against human AGS cells after 72 hrs by MTT assay; type: functional, cell-based; outline: as §1
[8] = system: MKN-45; assay: Cell cycle arrest in human MKN45 cells assessed as accumulation at S-phase at 10 uM after 48 hrs by propidium iodide staining based flow cytometry (reference value: 15%); type: functional; outline: as §2
[9] = Antiproliferative activity against human KBV cells after 72 hrs by MTT assay; type: functional, cell-based; outline: as §1
[10] = system: MKN-45; assay: Induction of apoptosis in human MKN45 cells assessed as increase in Bax expression at 5 to 10 uM after 24 hrs by Western blot method; type: functional, cell-based; outline: as §3
[11] = system: MKN-45; assay: Cell cycle arrest in human MKN45 cells assessed as accumulation at G1-phase at 10 uM after 48 hrs by propidium iodide staining based flow cytometry (reference value: 67%); type: functional; outline: as §2
[12] = system: MKN-45; assay: Antiproliferative activity against human MKN45 cells assessed as cell viability at 10 uM after 72 hrs by MTT assay relative to control; type: functional; details: MKN-45, 72 h, read-out: Activity
Outline: (§4)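 Single-concentration MTT screen. Log-phase cells in DMEM with 10% FCS were treated for 72 h in 96-well plates. After MTT and DMSO, absorbance was read at 570 nm. Viability was calculated relative to control as mean ± SD of three independent experiments.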

[13] = system: BGC-823; assay: Antiproliferative activity against human BGC823 cells after 72 hrs by MTT assay; type: functional, cell-based; details: BGC-823, 72 h; outline: as §1
[14] = system: MKN-45; assay: Cell cycle arrest in human MKN45 cells assessed as accumulation at G2/M-phase at 10 uM after 24 hrs by propidium iodide staining based flow cytometry (reference value: 19%); type: functional; outline: as §2
[15] = system: MKN-45; assay: Cell cycle arrest in human MKN45 cells assessed as apoptotic cell accumulation at 10 uM after 48 hrs by propidium iodide staining based flow cytometry (reference value: 1.51%); type: functional; outline: as §2
[16] = system: MKN-45; assay: Induction of apoptosis in human MKN45 cells assessed as increase in Bax/Bcl2 expression ratio at 5 to 10 uM after 24 hrs by Western blot method; type: functional, cell-based; outline: as §3
[17] = system: HeLa; assay: Antiproliferative activity against human HeLa cells after 72 hrs by MTT assay; type: functional, cell-based; outline: as §1
[18] = system: MKN-45; assay: Induction of mitochondrial membrane potential loss in human MKN45 cells at 5 to 10 uM after 24 hrs by JC-1 staining based flow cytometry; type: functional, cell-based
Outline: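 MKN45 cells were plated at 2×10⁵ cells/well in 6-well plates and exposed to indicated concentrations for 24 h. They were stained with JC-1 for 20 min, and the change in mitochondrial membrane potential was measured by flow cytometry; three experiments.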

[19] = system: MKN-45; assay: Cell cycle arrest in human MKN45 cells assessed as apoptotic cell accumulation at 10 uM after 24 hrs by propidium iodide staining based flow cytometry (reference value: 1.51%); type: functional; outline: as §2
[20] = system: KB; assay: Antiproliferative activity against human KB cells assessed as cell viability at 10 uM after 72 hrs by MTT assay relative to control; type: functional; details: read-out: Activity; outline: as §4
[21] = system: MKN-45; assay: Induction of apoptosis in human MKN45 cells assessed as decrease in Bcl2 expression after 24 hrs by Western blot method; type: functional, cell-based; outline: as §3
[22] = system: KB; assay: Antiproliferative activity against human KB cells after 72 hrs by MTT assay; type: functional, cell-based; outline: as §1
[23] = system: KB; assay: Antiproliferative activity against human KB cells assessed as cell viability at 100 nM after 72 hrs by MTT assay relative to control; type: functional; details: read-out: Activity; outline: as §4
[24] = system: MKN-45; assay: Antiproliferative activity against human MKN45 cells assessed as cell viability at 100 nM after 72 hrs by MTT assay relative to control; type: functional; details: MKN-45, 72 h, read-out: Activity; outline: as §4

With `CCN/C(=N/CCCN(C)C)OC(=O)c1ccccc1C(=O)OC[C@]1(C)C(=O)CC[C@@]2(C)[C@H]1CC[C@]1(C)[C@@H]2CC=C2[C@@H]3CC(C)(C)CC[C@]3(C(=O)OCc3ccccc3)CC[C@]21C` the IC50 [1] was 7 µM, the Activity [2] was 68% and the Activity [3] was “Active”. The IC50 [4] was 6.3 µM, the Activity [5] was 11% and the Activity [6] was 31%. For the same molecule, the IC50 [7] was 4.4 µM, the Activity [8] was 16% and the IC50 [9] was 8.05 µM. The Activity [10] was “Active”, the Activity [11] was 54% and the viability at 10 µM [12] was 7%. For the same molecule, the IC50 [13] was 5.15 µM, the Activity [14] was 21% and the Activity [15] was 38.68%. For the same molecule, the Activity [16] was “Active”, the IC50 [17] was 4.22 µM and the Activity [18] was “Active”. The Activity [19] was 2.47%, the viability at 10 µM [20] was 26% and the Activity [21] was “Dose-dependent effect”. The IC50 [22] was 4.75 µM.
In the case of `CC(=O)O[C@H]1C(=O)[C@@]2(C)[C@H]([C@H](OC(=O)c3ccccc3)[C@]3(O)C[C@H](OC(=O)[C@H](O)[C@@H](NC(=O)c4ccccc4)c4ccccc4)C(C)=C1C3(C)C)[C@]1(OC(C)=O)CO[C@@H]1C[C@@H]2O` [PACLITAXEL], the viability at 0.1 µM [23] is reported as 15% and the viability at 0.1 µM [24] is reported as 23%.
